Reference: ChEMBL document CHEMBL1124666, “Novel linked antiviral and antitumor agents related to netropsin and distamycin: synthesis and biological evaluation” (1989)
Converted amounts (≈) assume the structure as drawn.

Assays:
[1] = tested on: Vesicular stomatitis virus; assay: Minimum inhibitory concentration against Vesicular stomatitis virus; format: functional
[2] = tested on: Vaccinia virus; assay: Minimum inhibitory concentration against vaccinia virus in primary rabbit kidney cell cultures of experiment 1; format: functional; conditions: Orthopoxvirus vaccinia
[3] = tested on: Vaccinia virus; assay: Minimum cytotoxic concentration against vaccinia virus embryonic skin muscle cell cultures; format: functional; conditions: Orthopoxvirus vaccinia
[4] = tested on: Vaccinia virus; assay: Minimum inhibitory concentration against Vaccinia virus; format: functional; conditions: Orthopoxvirus vaccinia
[5] = tested on: Vaccinia virus; assay: Minimum inhibitory concentration against vaccinia virus in Vero cell cultures of experiment 2; format: functional; conditions: Orthopoxvirus vaccinia
[6] = tested on: Vaccinia virus; assay: Minimum cytotoxic concentration against vaccinia virus in HeLa cell cultures; format: functional; conditions: Orthopoxvirus vaccinia
[7] = tested on: Vaccinia virus; assay: Minimum inhibitory concentration against vaccinia virus in Vero cell cultures of experiment 1; format: functional; conditions: Orthopoxvirus vaccinia
[8] = tested on: Human alphaherpesvirus 2; assay: Minimum inhibitory concentration against Herpes simplex virus 2(G); format: functional
[9] = tested on: Human alphaherpesvirus 1; assay: Minimum inhibitory concentration against Herpes simplex virus 1(KOS); format: functional
[10] = tested on: Vaccinia virus; assay: Minimum cytotoxic concentration against vaccinia virus in Vero cell cultures; format: functional; conditions: Orthopoxvirus vaccinia
[11] = tested on: Vaccinia virus; assay: Minimum inhibitory concentration against vaccinia virus embryonic skin muscle cell cultures; format: functional; conditions: Orthopoxvirus vaccinia
[12] = Minimum cytotoxic concentration in primary rabbit kidney (PRK) cell cultures; format: functional, Oryctolagus cuniculus
[13] = tested on: Vaccinia virus; assay: (§1) Minimum inhibitory concentration against vaccinia virus in primary rabbit kidney cell cultures of experiment 2; format: functional; conditions: Orthopoxvirus vaccinia
[14] = tested on: Vaccinia virus; assay: as §1; format: functional, Orthopoxvirus vaccinia; conditions: Orthopoxvirus vaccinia; read-out: MIC
[15] = tested on: Vaccinia virus; assay: Minimum cytotoxic concentration against vaccinia virus in primary rabbit kidney cell cultures; format: functional; conditions: Orthopoxvirus vaccinia
[16] = tested on: Calf thymus DNA; assay: Relative binding constant to calf thymus DNA; format: nucleic-acid assay; conditions: Bos taurus
Outline: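 Ethidium displacement: Tris-EDTA buffer pH 8 with 1.3 μM ethidium bromide and calf thymus DNA (1.35 μM final); drug aliquots added, fluorescence read after a few minutes' equilibration (excitation 525 nm, emission 600 nm). Drug level giving 50% fluorescence decrease converted to relative binding constant taking ethidium binding constant as 10^7 M-1.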

[17] = Inhibitory effect on the proliferation of human T-lymphoblast (Molt/4F ) cells; format: functional; conditions: read-out: ID50 (the source's name)
[18] = tested on: Raji; assay: Inhibitory effect on the proliferation of human B lymphoblast (Raji ) cells; format: functional; conditions: read-out: ID50 (the source's name)
[19] = Inhibition of Moloney Murine Leukemia Associated Reverse Transcriptase; format: functional, Mus musculus
[20] = tested on: L1210; assay: Inhibitory effect on the proliferation of murine leukemia (L1210 ) cells; format: functional; conditions: Mus musculus, read-out: ID50 (the source's name)
[21] = tested on: FM3A; assay: Inhibitory effect on the proliferation of murine mammary carcinoma (FM3A ) cells; format: functional; conditions: Mus musculus, read-out: ID50 (the source's name)
[22] = tested on: P388; assay: Inhibitory effect on the proliferation of murine leukemia (P388) cells; format: functional; conditions: Mus musculus, read-out: ID50 (the source's name)
[23] = tested on: Vaccinia virus; assay: Minimum inhibitory concentration against vaccinia virus in HeLa cell cultures; format: functional; conditions: Orthopoxvirus vaccinia

SMILES | MIC [1] [µg/mL] | MIC [2] [µg/mL] | MCC [3] [µg/mL] | MIC [4] [µg/mL] | MIC [5] [µg/mL] | MCC [6] [µg/mL] | MIC [7] [µg/mL] | MIC [8] [µg/mL] | MIC [9] [µg/mL] | MCC [10] [µg/mL] | MIC [11] [µg/mL] | MCC [12] [µg/mL] | MIC [13] [µg/mL] | MIC [14] [µg/mL] | MCC [15] [µg/mL] | Binding constant [16] [M⁻¹] | IC50 [18] [µg/mL] | ID50 [19] [µg/mL] | IC50 [20] [µg/mL] | IC50 [22] [µg/mL] | also measured
Nc1nccc2c1ncn2[C@@H]1C[C@H](CO)[C@@H](O)[C@H]1O [3-DEAZAARISTEROMYCIN A] | 0.7 (≈ 2.65 µM) | 2 (≈ 7.57 µM) | > 400 | 2 (≈ 7.57 µM) | 0.2 (≈ 0.757 µM) | > 400 | 0.2 (≈ 0.757 µM) | 300 (≈ 1140 µM) | > 400 | > 200 | 2 (≈ 7.57 µM) | >400 | 2 (≈ 7.57 µM) | 0.7 (≈ 2.65 µM) | > 400 | – | – | – | – | – | –
Cl.Cl.Cn1cc(NC(=O)c2cc(NC(=O)CCCCCCCCC(=O)Nc3cc(C(=O)Nc4cc(C(=O)NCCC(=N)N)n(C)c4)n(C)c3)cn2C)cc1C(=O)NCCC(=N)N | > 10 | 2 | > 100 | 0.7 | > 40 | 100 | 20 | > 10 | > 10 | > 40 | 0.2 | >40 | 2 | 20 | > 40 | 1.7e+07 | 3.24 | 20.9 | 4.21 | 0.98 | IC50 [17]: 2.97 µg/mL; IC50 [21]: 22.1 µg/mL
Cl.Cl.Cn1cc(NC(=O)c2cc(NC(=O)CCCCCCCC(=O)Nc3cc(C(=O)Nc4cc(C(=O)NCCC(=N)N)n(C)c4)n(C)c3)cn2C)cc1C(=O)NCCC(=N)N | > 100 | 7 | > 100 | 0.2 | 70 | > 200 | 40 | > 40 | > 40 | > 200 | 0.7 | >100 | 7 | 20 | > 100 | 9e+06 | 4.36 | 34.2 | 10.8 | 0.75 | IC50 [17]: 3.3 µg/mL; IC50 [21]: 32 µg/mL
O=C(O)C1=CC(=C(c2ccc(O)c(C(=O)O)c2)c2ccc(O)c(C(=O)O)c2)C=CC1=O [AURINTRICARBOXYLIC ACID] | – | – | – | – | – | – | – | – | – | – | – | – | – | – | – | – | – | 1.42 (≈ 3.36 µM) | – | – | –
Cl.Cl.Cn1cc(NC(=O)c2cc(NC(=O)CCCCCCC(=O)Nc3cc(C(=O)Nc4cc(C(=O)NCCC(=N)N)n(C)c4)n(C)c3)cn2C)cc1C(=O)NCCC(=N)N | > 10 | 0.7 | > 200 | 0.2 | 7 | > 200 | 7 | > 10 | > 10 | > 40 | 0.07 | >10 | 2 | 2 | > 40 | 2.5e+07 | 2.14 | 21.3 | 3.34 | 0.7 | IC50 [17]: 1.74 µg/mL; IC50 [21]: 3.15 µg/mL
Cn1cc(NC(=O)c2cc(NC(=O)CNC(=N)N)cn2C)cc1C(=O)NCCC(=N)N | – | – | – | – | – | – | – | – | – | – | – | – | – | – | – | 1.9e+07 | – | – | – | – | –
Cn1cc(NC(=O)c2cc(NC(=O)c3cc(NC=O)cn3C)cn2C)cc1C(=O)NCCC(=N)N [STALLIMYCIN] | – | – | – | – | – | – | – | – | – | – | – | – | – | – | – | 8e+06 | 24 (≈ 49.8 µM) | – | 27 (≈ 56.1 µM) | > 20 | IC50 [21]: 31 µg/mL (≈ 64.4 µM)
Cl.Cl.Cn1cc(NC(=O)c2cc(NC(=O)CC(=O)Nc3cc(C(=O)Nc4cc(C(=O)NCCC(=N)N)n(C)c4)n(C)c3)cn2C)cc1C(=O)NCCC(=N)N | > 10 | 2 | > 40 | 0.2 | 2 | > 40 | 2 | > 4 | > 4 | > 40 | 0.2 | >10 | 2 | 2 | 40 | 3.6e+07 | 3.39 | 39 | 28.5 | 0.91 | IC50 [17]: 2.85 µg/mL; IC50 [21]: 5.87 µg/mL
Cl.Cl.Cn1cc(NC(=O)c2cc(NC(=O)CCCC(=O)Nc3cc(C(=O)Nc4cc(C(=O)NCCC(=N)N)n(C)c4)n(C)c3)cn2C)cc1C(=O)NCCC(=N)N | > 200 | 20 | 400 | 7 | 150 | > 400 | 70 | 200 | > 200 | > 400 | 7 | >200 | 20 | 40 | > 200 | 1.8e+07 | > 100 | 39.9 | > 100 | 6.4 | IC50 [17]: > 100 µg/mL; IC50 [21]: > 100 µg/mL
NC(=O)c1ncn([C@@H]2O[C@H](CO)[C@@H](O)[C@H]2O)n1 [RIBAVIRIN] | > 400 | 20 (≈ 81.9 µM) | > 400 | 20 (≈ 81.9 µM) | 20 (≈ 81.9 µM) | > 400 | 7 (≈ 28.7 µM) | 300 (≈ 1230 µM) | > 400 | > 400 | 70 (≈ 287 µM) | >400 | 7 (≈ 28.7 µM) | 20 (≈ 81.9 µM) | > 400 | – | – | – | – | – | –
Cl.Cl.Cn1cc(NC(=O)c2cc(NC(=O)CCCCCCCCCCC(=O)Nc3cc(C(=O)Nc4cc(C(=O)NCCC(=N)N)n(C)c4)n(C)c3)cn2C)cc1C(=O)NCCC(=N)N | > 10 | 2 | > 40 | 2 | – | > 40 | > 40 | 7 | > 10 | > 100 | 0.2 | >40 | – | – | > 40 | 2.2e+07 | – | 9.1 | – | 4.8 | MIC [23]: 2 µg/mL
Cl.Cl.Cn1cc(NC(=O)c2cc(NC(=O)CCCCCC(=O)Nc3cc(C(=O)Nc4cc(C(=O)NCCC(=N)N)n(C)c4)n(C)c3)cn2C)cc1C(=O)NCCC(=N)N | > 200 | 7 | 200 | 2 | 20 | > 200 | 20 | 70 | 150 | > 200 | 0.7 | 400 | 7 | 20 | > 200 | 1.2e+07 | 11.1 | 72.5 | > 100 | 4.4 | IC50 [17]: 5.74 µg/mL; IC50 [21]: > 100 µg/mL
Nc1ncnc2c1ccn2[C@@H]1O[C@H](CO)[C@@H](O)[C@H]1O [TUBERCIDIN] | 0.2 (≈ 0.751 µM) | > 0.1 | > 0.1 | > 0.1 | 0.02 (≈ 0.0751 µM) | > 1 | 0.02 (≈ 0.0751 µM) | > 0.4 | > 0.4 | > 0.4 | 0.07 (≈ 0.263 µM) | >1 | 0.2 (≈ 0.751 µM) | 0.2 (≈ 0.751 µM) | > 0.4 | – | – | – | – | – | –
Cn1cc(NC(=O)c2cc(NC(=O)CCC(=O)Nc3cc(C(=O)Nc4cc(C(=O)NCCC(=N)N)n(C)c4)n(C)c3)cn2C)cc1C(=O)NCCC(=N)N | – | – | – | – | – | – | – | – | – | – | – | – | – | – | – | 7.2e+07 | – | – | – | – | –
Cl.Cl.Cn1cc(NC(=O)c2cc(NC(=O)c3cc(NC(=O)CCC(=O)Nc4cc(C(=O)Nc5cc(C(=O)Nc6cc(C(=O)NCCC(=N)N)n(C)c6)n(C)c5)n(C)c4)cn3C)cn2C)cc1C(=O)NCCC(=N)N | – | > 4 | > 4 | – | > 4 | > 20 | > 4 | – | – | > 4 | > 4 | – | > 4 | > 10 | > 4 | – | 41.4 | >400 | > 100 | > 20 | IC50 [17]: 2.85 µg/mL; IC50 [21]: 4.29 µg/mL
Cl.Cl.Cn1cc(NC(=O)c2cc(NC(=O)CCCCC(=O)Nc3cc(C(=O)Nc4cc(C(=O)NCCC(=N)N)n(C)c4)n(C)c3)cn2C)cc1C(=O)NCCC(=N)N | > 10 | 100 | 100 | 0.7 | 2 | > 400 | 1 | > 10 | > 10 | > 400 | 7 | >40 | 2 | 0.7 | > 40 | 1e+07 | 13.3 | 57.2 | 24.3 | 1.05 | IC50 [17]: 5.62 µg/mL; IC50 [21]: 57.8 µg/mL
